# RAD52 inh: RAD52 DNA annealing inhibitors, primary screen, biochemical, FRET, single point, set 2; recombinant RAD52 DNA annealing, FRET fluorescence; inhibition, % at 18.7 µM; 360,000 tested, 0.46% active;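 active means every replicate showing at least 50% inhibition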
# PglD DTNB: C. jejuni PglD acetyltransferase inhibitors, primary screen, biochemical, DTNB colorimetric, single point; UDP-N-acetylbacillosamine N-acetyltransferase PglD (Campylobacter jejuni); AID 602405, 2012; 360,000 tested, 0.098% active; purified PglD enzyme, DTNB colorimetric CoA detection; inhibition, % at 12.5 µM; in the data active means inhibition above about 16%, passing the limit was not always enough
# RAD54 branch: inhibitors of human RAD54 branch migration, primary screen, biochemical, fluorescence, single point | DNA repair and recombination protein RAD54-like (Homo sapiens), Q92698 | RAD54 Holliday junction branch migration, FAM/BHQ fluorescence | inhibition, % at 10.4 µM | 360,000 tested, 0.14% active | AID 602329, 2012;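 active means mean normalized replicate activity at least 40 and at least half of replicates scoring 40 or more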;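 further: 0% = median of neutral control wells and 100% = median of positive control wells; inhibitors cause a drop in the FAM fluorescence signal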
# Target sequence (Q92698 whole entry, looked up): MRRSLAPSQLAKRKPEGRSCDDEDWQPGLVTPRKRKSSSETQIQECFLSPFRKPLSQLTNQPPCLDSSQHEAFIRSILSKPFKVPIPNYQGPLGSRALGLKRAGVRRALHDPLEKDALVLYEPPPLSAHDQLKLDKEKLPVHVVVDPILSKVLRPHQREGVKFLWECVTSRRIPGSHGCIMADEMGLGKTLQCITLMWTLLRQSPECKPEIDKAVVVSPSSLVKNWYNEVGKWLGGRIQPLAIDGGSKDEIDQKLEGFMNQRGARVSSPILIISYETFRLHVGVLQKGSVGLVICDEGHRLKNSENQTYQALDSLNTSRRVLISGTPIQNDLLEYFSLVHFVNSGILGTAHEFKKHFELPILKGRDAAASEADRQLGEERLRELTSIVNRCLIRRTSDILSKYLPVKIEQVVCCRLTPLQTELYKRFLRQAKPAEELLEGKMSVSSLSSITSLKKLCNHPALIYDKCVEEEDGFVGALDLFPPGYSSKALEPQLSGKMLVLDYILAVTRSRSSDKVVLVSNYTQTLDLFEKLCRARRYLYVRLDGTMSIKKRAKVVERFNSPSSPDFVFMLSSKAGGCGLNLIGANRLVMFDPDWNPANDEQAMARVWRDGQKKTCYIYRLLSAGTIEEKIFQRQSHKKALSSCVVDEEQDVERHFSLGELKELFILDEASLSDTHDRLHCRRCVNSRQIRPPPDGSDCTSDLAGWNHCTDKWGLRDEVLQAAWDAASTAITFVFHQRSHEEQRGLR
# E-selectin induc: E-selectin induction in HUVECs, primary screen, imaging, HUVEC, immunofluorescence imaging, single point | 260,000 tested, 0.37% active | AID 686992, 2013 | P16581 | normalized: neutral wells 0, TNF-alpha wells 100 | activation, % at 7.58 µM;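 active means mean E-selectin-positive cell signal at least 10% of the positive control, reached in at least 60% of replicates, without over 20% cell loss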
#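 Material: HUVEC primary endothelial cells; Amount: 3,000 cells per well; Dosing: single concentration; Medium: EGM-2 growth medium on 0.1% gelatin-coated wells; Read-out basis: percent E-selectin-positive cells; Signal: immunofluorescence imaging; Control set: TNF-alpha, DMSO.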
# rRNA inh HTS: reduced GFP signal of wild-type E. coli, primary screen, bacterial rRNA inhibitor project, GFP/RFP fluorescence, OD600, single point. E. coli WT GFP vs humanized-ribosome RFP mutants, 24 h; active compounds read low; DMSO median 0, no signal -100. GFP signal change (wild-type ribosome), % (no concentration beside the values). 350,000 tested, 1.6% active. AID 720706, 2013;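 active means significant combined selectivity score with lowered wild-type GFP, culture density cut under 30%, mutant RFP and density less affected; inactive means any of these conditions unmet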
# Xi reactivation: activators of inactive X chromosome reactivation, primary screen, imaging, XiGFP fibroblasts, GFP high-content imaging, set 2; XiGFP mouse fibroblasts, % GFP-positive cells imaging, 3 d; cells co-treated with 5-aza-dC sensitizer; scaled so ellipticine positive control = 100%; activation, % at 7.58 µM; 360,000 tested, 0.055% active;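 active means mean normalized replicate activation at least 10% and every replicate at or above 10%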;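 further: 0% = median of on-plate neutral control wells and 100% = ellipticine 6 µM median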
#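 System: 68-5-11 XiGFP fibroblast line; Timing: 3 days compound exposure; Compound dosing: one concentration, pinned; Benchmarks: positive control ellipticine, 6 µM final; Buffer or medium: DMEM containing 5-aza-dC.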
# Starred values were filed as active, the others as inactive; i = inactive; nt = no result shown. Rows were chosen to be rich in hits. Some 2% of all compounds tested hit in one or more screens of this group.
SMILES,RAD52 inh,PglD DTNB,RAD54 branch,E-selectin induc,rRNA inh HTS,Xi reactivation
CCN1/C(=C/c2ccc3cc(C)ccc3[n+]2CC)Sc2cc(C)c(C)cc21,i,nt,nt,nt,49.6,162.1*
COc1ccc(S(=O)(=O)Nc2ccc3c(c2)C(=O)N([C@@H](C)CO)C[C@@H](C)[C@@H](CN(C)Cc2ccc(C(=O)Nc4ccccc4N)cc2)O3)cc1,-19.1,0.1,-11.4,34.2*,1.9,-0.1
CCS(=O)(=O)N1[C@H](CO)[C@@H](c2ccccc2)C12CN(C(=O)C1CCCC1)C2,-18.0,nt,nt,0.0,0.8,0.2
COc1ccc2nc(SCC(=O)NCCc3ccccc3)[nH]c2c1,-6.3,nt,nt,nt,-24.4*,0.2
O=[N+]([O-])c1ccccc1C(=Nc1ccccc1)c1c(O)cc(O)cc1O,-8.6,-0.2,-16.5,0.0,-21.2*,0.0
C[C@@H]1CN([C@H](C)CO)S(=O)(=O)c2ccc(-c3cncnc3)cc2O[C@H]1CN(C)C(=O)Cc1cccnc1,19.6,0.2,-2.6,-0.2,-1.8,-0.8
O=C1/C(=C/c2cccc(Cl)c2)SC(=S)N1CCC(=O)N1CCCCC1CCO (stereo unspecified),-11.8,3.4,3.7,0.1,-21.9*,0.8
CC(C)(C)OC(=O)N1CCC[C@H]1c1nnc(SCc2ccccc2)o1,-12.6,2.3,11.4,nt,-21.6,0.0
N/C(=N\c1nc(CSc2nc3ccccc3s2)cc(=O)[nH]1)Nc1ccc(F)cc1,-11.9,nt,nt,nt,11.4,34.9*
CN(c1cccc(NC(=O)c2ccc(N(C)S(=O)(=O)c3ccccc3)cc2)c1)S(C)(=O)=O,-4.3,nt,nt,-1.2,-17.1*,0.1
COc1ccccc1-c1ccc(SCc2ccccc2)nn1,-6.0,nt,nt,nt,-33.4*,0.1
O=C(C[C@H]1C[C@@H]2c3cc(NC(=O)Nc4ccccc4)ccc3O[C@@H]2[C@H](CO)O1)NCCN1CCCCC1,11.7,0.7,2.1,0.2,2.7,-0.1
COc1cc(CNc2nnnn2C)ccc1OCc1c(F)cccc1Cl,-6.5,nt,nt,0.7,4.8,0.2
CO[C@H]1CN(C)C(=O)c2ccc(NC(=O)C3CC3)cc2OC[C@@H](C)N(CC2CC2)C[C@H]1C,-0.2,2.0,-6.6,0.1,-1.1,0.5
CCOC(=O)c1cnc2c(cnn2C)c1NCc1ccc(OC)cc1,-1.7,5.9,5.0,0.7,-19.0*,-0.2
O=C(COC(=O)C12CC3CC(CC(Br)(C3)C1)C2)Nc1c(F)cccc1F,-3.2,-2.2,0.3,nt,-26.6*,0.1
COc1ccc(COC(=O)C2=C(C)NC(=O)NC2c2ccc(OC)c(OC)c2)cc1 (stereo unspecified),-6.6,-2.9,-2.8,nt,-16.1,0.0
O=C(Nc1ccc(Cl)c(Cl)c1)Nc1nccs1,-17.3,-3.6,5.1,0.3,-25.6*,0.8
COc1ccc2c3c([nH]c2c1)[C@@H](CO)N(C(=O)C1CCCCC1)CC31CCN(C(=O)NC(C)C)CC1,8.9,nt,nt,-0.1,3.4,0.0
Cc1ccc(CS(=O)Cc2ccc(C(=O)NCCCc3ccccc3)o2)cc1 (stereo unspecified),-7.8,4.8,4.3,-0.2,-3.5,0.6
CC(C)CC#Cc1ccc2c(c1)O[C@H](CN(C)Cc1ccncc1)[C@H](C)CN([C@@H](C)CO)S2(=O)=O,12.3,-4.0,-4.8,107.8*,-4.9,-0.6
Cc1cccc(S(=O)(=O)NNC(=O)c2cc(-c3ccc(F)cc3)nc3ccccc23)c1,3.0,1.7,-5.9,nt,0.6,0.0
C[C@@H]1CN([C@H](C)CO)C(=O)c2cccc(NC(=O)Nc3ccc(F)cc3)c2O[C@H]1CN(C)C(=O)NC1CCCCC1,4.7,9.7,3.7,65.8*,-2.7,-0.1
CN(CCNC(=O)c1cc2c(=O)n(C)c3ccccc3c2n1C)Cc1ccccc1,14.9,4.0,51.7*,0.2,-13.1,0.0
O=C(NC1CC1)c1cc2cc3ccccc3nc2s1,-9.5,-4.8,1.6,0.2,-21.4*,-0.1
SMILES,RAD52 inh,PglD DTNB,RAD54 branch,E-selectin induc,rRNA inh HTS,Xi reactivation
O=C(/C=C/c1ccc([N+](=O)[O-])cc1)NNC(=O)C1CC1,-2.0,5.0,-0.6,0.6,38.9,-0.1
COc1ccc(Nc2nc(C)cc(C)c2C(N)=O)cc1,nt,-4.0,8.0,nt,nt,nt
Cc1cc(CNC(=O)COc2cc(F)ccc2[N+](=O)[O-])c2ccccc2n1,5.4,-0.7,-0.8,-2.4,-0.5,0.0
CCCN(C)C[C@@H]1Oc2cc(/C=C/c3ccccc3)ccc2S(=O)(=O)N([C@@H](C)CO)C[C@@H]1C,13.8,-1.1,-1.3,0.1,5.4,0.0
Cc1cccc(NC(=S)NC2CC3C=CC2C3)c1 (stereo unspecified),-13.5,0.3,-4.9,0.5,-21.0*,0.0
COc1cc(/C=C(\CC(=O)O)c2nc3ccccc3s2)cc(OC)c1O,-42.7,nt,nt,nt,-27.5,0.4
COc1ccccc1-c1ccc(SCc2ccccc2F)nn1,-17.2,nt,nt,0.5,-35.7*,0.3
COc1ccc(C(=O)c2cn[nH]c2-c2cc(C)ccc2O)cc1,-5.5,-3.4,2.7,0.5,-16.1*,0.0
CC(C)Nc1nc(-c2ccccc2F)c2sc(-c3ccccc3)cc2n1,-25.5,4.9,-7.9,1.7,-45.0,0.0
C[C@@H]1CN([C@@H](C)CO)S(=O)(=O)c2ccc(C#CC3CC3)cc2O[C@H]1CN(C)Cc1ccc(F)cc1,-10.0,2.2,-11.4,4.3,2.1,18.4*
Cc1noc(C)c1NC(=O)N(C)C[C@@H]1OCCCC[C@@H](C)Oc2ccc(NC(=O)Nc3ccc4c(c3)OCO4)cc2C(=O)N([C@H](C)CO)C[C@@H]1C,7.2,-0.4,0.6,0.0,0.9,0.0
CN(C)c1ccc2c(c1)[C@H]1C[C@H](CC(=O)NCCN3CCCCC3)O[C@@H](CO)[C@H]1O2,23.0,2.8,52.6*,0.1,2.8,0.0

# Source: PubChem BioAssay (Broad Institute)
